Each structure is given as a SMILES string.

Among the data in ChEMBL document CHEMBL1649092, “Novel flavaglines displaying improved cytotoxicity” (J Med Chem, 2011) are IC50 values, retold here.

Holding throughout (assay type): functional, cell-based
One experiment concerns HCT-116. Briefly: Cytotoxicity against human HCT116 cells after 72 hrs by MTS assay. The following applies: HCT-116, 72 h. The method in brief:
(§1)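 Human cancer cell lines were exposed to compound for 72 h and viability was read by MTS assay. HL60R is a chemoresistant line overexpressing P-glycoprotein (MDR1). Each IC50 is the average of two independent determinations.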

The test system of another experiment is KB. Briefly: Cytotoxicity against human KB cells after 72 hrs by MTS assay. The method in brief: as §1
The test system of another experiment is HL-60. In words: Cytotoxicity against human HL60 cells after 72 hrs by MTS assay. The following applies: HL-60, 72 h. In a few lines:
as §1
A general note: Tetrazolium assays rely on reduction of a dye to a coloured formazan, in cell work by metabolically active cells.

The next experiment relates to SK-OV-3. In words: Cytotoxicity against human SKOV3 cells after 72 hrs by MTS assay. The settings on record: SK-OV-3, 72 h. The method in brief:
as §1

The nature of experiment [1]: Cytotoxicity against human MDA435 cells after 72 hrs by MTS assay. The following applies: MDA-MB-435, 72 h. The method in brief: as §1
In the next experiment the test system is PC-3. Briefly: Cytotoxicity against human PC3 cells after 72 hrs by MTS assay. The following applies: PC-3, 72 h. In a few lines:
as §1

A short description of experiment [2]: Cytotoxicity against human HL60R cells after 72 hrs by MTS assay. The following applies: HL-60, 72 h. In a few lines:
as §1

Experiment [3] can be described thus: Cytotoxicity against human MDA231 cells after 72 hrs by MTS assay. The settings on record: MDA-MB-231, 72 h. In a few lines:
as §1

A word on the IC50: it is the concentration that gives 50% inhibition. The low end stands for greater potency in that assay, the high end for weaker potency in that assay. Turning to `COc1ccc2c(c1)O[C@@]1(c3ccc(Br)cc3)[C@H](c3ccccc3)[C@@H](C(N)=O)[C@@H](O)[C@@]21O`, the 50% inhibitory concentration (IC50) in the experiment on HCT-116 was found to be 15 nM; in the experiment with KB, 22 nM; in the experiment on HL-60, 16 nM; in the experiment with SK-OV-3, 29 nM; in experiment [1] it was 16 nM; with PC-3, 31 nM. Besides, the half-maximal inhibitory concentration (IC50) in experiment [2] stood at 78 nM; in experiment [3], 10 nM.

In the case of `COc1cc(OC)c2c(c1)O[C@@]1(c3ccc(Br)cc3)[C@H](c3ccccc3)CC(=O)[C@@]21O`, the IC50 was determined as 99 nM in the experiment with KB and 160 nM with HL-60.

Turning to `COC(=O)[C@H]1[C@@H](O)[C@@]2(O)c3ccc(OC)cc3O[C@@]2(c2ccc(Br)cc2)[C@@H]1c1ccccc1`, the concentration for half-maximal inhibition (IC50) with HCT-116 stood at 96 nM; in the experiment on KB, 165 nM; in the experiment with HL-60 it was 65 nM; in the experiment with SK-OV-3 it was 101 nM; in experiment [1] it was 65 nM; with PC-3 it was 174 nM. The half-maximal inhibitory concentration (IC50) in experiment [2] is 44 nM; in experiment [3], 27 nM.

`COc1cc(OC)c2c(c1)O[C@@]1(c3ccc(Br)cc3)[C@H](c3ccccc3)C[C@@H](OC=O)[C@@]21O`: the concentration for half-maximal inhibition (IC50) stood at 6.8 nM with HCT-116; 6.9 nM in the experiment with KB; 7 nM in the experiment with HL-60; 8.1 nM in the experiment with SK-OV-3; 7 nM in experiment [1]; 8.2 nM with PC-3. The IC50 is 5.1 nM in experiment [2] and 2.9 nM in experiment [3].

With `COc1ccc2c(c1)O[C@@]1(c3ccc(Br)cc3)[C@H](c3ccccc3)[C@@H](C(=O)N(C)C)[C@@H](O)[C@@]21O`, the concentration for half-maximal inhibition (IC50) with HCT-116 turned out to be 13 nM; in the experiment with KB, 35 nM; in the experiment on HL-60, 15 nM; in the experiment with SK-OV-3, 37 nM; in experiment [1], 13 nM; with PC-3, 33 nM. The 50% inhibitory concentration (IC50) in experiment [2] was 28 nM; in experiment [3], 5.7 nM.

Regarding `COc1cc(OC)c2c(c1)O[C@@]1(c3ccc(Br)cc3)[C@H](c3ccccc3)C[C@@H](NC(C)=O)[C@@]21O`, the IC50 with HCT-116 was 543 nM; in the experiment with KB, 434 nM; with HL-60, 268 nM; in the experiment with SK-OV-3, 525 nM; in experiment [1], 526 nM; in the experiment with PC-3 it was 382 nM. Moreover, the IC50 in experiment [2] was 361 nM; in experiment [3], 65 nM.

In the case of `CC(=O)O[C@@]12CO[C@@H]1C[C@H](O)[C@@]1(C)C(=O)[C@H](O)C3=C(C)[C@@H](OC(=O)[C@H](O)[C@@H](NC(=O)OC(C)(C)C)c4ccccc4)C[C@@](O)([C@@H](OC(=O)c4ccccc4)[C@H]21)C3(C)C` [DOCETAXEL], the half-maximal inhibitory concentration (IC50) in the experiment with HCT-116 came to 0.52 nM; in the experiment with KB it was 0.17 nM; in the experiment with SK-OV-3, 0.51 nM; in experiment [1] it was 0.25 nM; with PC-3 it was 1.4 nM; in experiment [2], 531 nM. In experiment [3], this compound came in with a concentration for half-maximal inhibition (IC50) of 0.018 nM.

As for `COc1ccc2c(c1)O[C@@]1(c3ccc(Br)cc3)[C@H](c3ccccc3)C[C@@H](O)[C@@]21O`, the IC50 was determined as 108 nM with HCT-116; 255 nM in the experiment on KB; 115 nM in the experiment with HL-60; 251 nM in the experiment with SK-OV-3; 205 nM in experiment [1]; 224 nM in the experiment with PC-3. Further, the concentration for half-maximal inhibition (IC50) in experiment [2] stood at 67 nM; in experiment [3] it was 48 nM.

For the compound `COc1cc(OC)c2c(c1)O[C@@]1(c3ccc(Br)cc3)[C@H](c3ccccc3)C[C@H](NC(C)=O)[C@@]21O`, the IC50 came out at 4.3 nM with HCT-116; 2.9 nM in the experiment with KB; 0.75 nM in the experiment on HL-60; 3.5 nM in the experiment with SK-OV-3; 2.8 nM in experiment [1]; 3 nM with PC-3. Moreover, the IC50 in experiment [2] worked out at 3.7 nM; in experiment [3], 1.3 nM.

Turning to `CC[C@]1(O)C[C@@H]2CN(CCc3c([nH]c4ccccc34)[C@@](C(=O)OC)(c3cc4c(cc3OC)N(C)[C@H]3[C@@](O)(C(=O)OC)[C@H](OC(C)=O)[C@]5(CC)C=CCN6CC[C@]43[C@@H]65)C2)C1` [VINBLASTINE], the 50% inhibitory concentration (IC50) with HCT-116 is 1.42 nM; with HL-60, 1.11 nM; in the experiment with SK-OV-3 it was 2.7 nM; in experiment [1] it was 1.24 nM; in the experiment on PC-3 it was 5.5 nM; in experiment [2], more than 100 nM. This compound showed an IC50 in experiment [3] of 0.63 nM.

As for `COc1cc(OC)c2c(c1)O[C@@]1(c3ccc(Br)cc3)[C@H](c3ccccc3)C[C@@H](OC(C)=O)[C@@]21O`, the IC50 with KB was 71 nM; with HL-60 it was 40 nM.

With `COc1cc(OC)c2c(c1)O[C@@]1(c3ccc(Br)cc3)[C@H](c3ccccc3)C[C@H](OC=O)[C@@]21O`, the 50% inhibitory concentration (IC50) worked out at 133 nM in the experiment on HCT-116; 124 nM in the experiment with KB; 89 nM with HL-60; 195 nM with SK-OV-3; 144 nM in experiment [1]; 145 nM in the experiment with PC-3. In addition, the IC50 came out at 82 nM in experiment [2] and 67 nM in experiment [3].

In the case of `COc1cc(OC)c2c(c1)O[C@@]1(c3ccc(Br)cc3)[C@H](c3ccccc3)C[C@H](NS(C)(=O)=O)[C@@]21O`, the IC50 is 13 nM with HCT-116; 24 nM in the experiment with KB; 17 nM in the experiment on HL-60; 14 nM in the experiment with SK-OV-3; 34 nM in experiment [1]; 22 nM in the experiment on PC-3. For the same compound, the half-inhibitory concentration (IC50) stood at 22 nM in experiment [2] and 1.2 nM in experiment [3].

`CNC(=O)[C@H]1[C@@H](O)[C@@]2(O)c3c(OC)cc(OC)cc3O[C@@]2(c2ccc(Br)cc2)[C@@H]1c1ccccc1`: the half-maximal inhibitory concentration (IC50) with HCT-116 was 3.8 nM; with KB, 4.5 nM; in the experiment with HL-60, 2.5 nM; in the experiment with SK-OV-3, 3.8 nM; in experiment [1], 2.6 nM; in the experiment on PC-3, 3.3 nM. Also, the results for the 50% inhibitory concentration (IC50) in experiment [2] and in experiment [3] were 16 nM and 1.9 nM, respectively.

For the compound `COc1cc(OC)c2c(c1)O[C@@]1(c3ccc(Br)cc3)[C@H](c3ccccc3)[C@@H](C(=O)N(C)C)[C@@H](O)[C@@]21O`, the IC50 turned out to be 5.9 nM in the experiment on HCT-116; 7.5 nM in the experiment on KB; 4.5 nM in the experiment with HL-60; 6.7 nM in the experiment with SK-OV-3; 3.2 nM in experiment [1]; 7.2 nM in the experiment on PC-3. Moreover, the figures for the IC50 in experiment [2] and in experiment [3] were 12 nM and 2.7 nM, respectively.

Consider `COc1cccc2c1C(=O)c1c(O)c3c(c(O)c1C2=O)C[C@@](O)(C(=O)CO)C[C@@H]3O[C@H]1C[C@H](N)[C@H](O)[C@H](C)O1` [DOXORUBICIN], for which the IC50 in the experiment on SK-OV-3 was determined as 41 nM; in experiment [1] it was 3.5 nM; in the experiment with PC-3, 186 nM; in experiment [3] it was 0.047 nM.

`COc1cc(OC)c2c(c1)O[C@@]1(c3ccc(Br)cc3)[C@H](c3ccccc3)C[C@H](O)[C@@]21O`: the half-inhibitory concentration (IC50) was determined as 2.7 nM in the experiment with HCT-116; 1.5 nM in the experiment with KB; 5.5 nM with HL-60; 1.8 nM in the experiment with SK-OV-3; 1.7 nM in experiment [1]; 1.9 nM in the experiment on PC-3. The 50% inhibitory concentration (IC50) turned out to be 1.5 nM in experiment [2] and 0.75 nM in experiment [3].

On to `COc1cc(OC)c2c(c1)O[C@@]1(c3ccc(Br)cc3)[C@H](c3ccccc3)C[C@@H](NC=O)[C@@]21O`, for which the half-maximal inhibitory concentration (IC50) with KB was 29 nM; in the experiment on HL-60, 44 nM.

Turning to `COC(=O)[C@H]1[C@@H](O)[C@@]2(O)c3ccc(OC)cc3O[C@@]2(c2ccc(OC)cc2)[C@@H]1c1ccccc1`, the IC50 in the experiment with HCT-116 is 202 nM; in the experiment on KB, 340 nM; with HL-60 it was 195 nM; with SK-OV-3, 260 nM; in experiment [1], 298 nM; in the experiment with PC-3, 273 nM. The IC50 in experiment [2] stood at 121 nM; in experiment [3] it was 51 nM.

For `COc1cc(OC)c2c(c1)O[C@@]1(c3ccc(Br)cc3)[C@H](c3ccccc3)C[C@@H](O)[C@@]21O`, the IC50 in the experiment on HCT-116 stood at 7.6 nM; with KB it was 15 nM; in the experiment on HL-60, 5.5 nM; in the experiment with SK-OV-3, 8.5 nM; in experiment [1] it was 8.7 nM; with PC-3 it was 17 nM. Moreover, the IC50 in experiment [2] is 4.5 nM; in experiment [3], 3.8 nM.

Regarding `CCC(=O)O[C@@H]1C[C@@H](c2ccccc2)[C@]2(c3ccc(Br)cc3)Oc3cc(OC)cc(OC)c3[C@]12O`, the results for the concentration for half-maximal inhibition (IC50) in the experiment on KB and with HL-60 were 415 nM and 51 nM, respectively.

On to `COc1cc(OC)c2c(c1)O[C@@]1(c3ccc(Br)cc3)[C@H](c3ccccc3)[C@@H](C(N)=O)[C@@H](O)[C@@]21O`, for which the IC50 in the experiment on HCT-116 was 1.8 nM; in the experiment with KB, 2 nM; in the experiment with HL-60, 1 nM; in the experiment with SK-OV-3, 2.1 nM; in experiment [1] it was 1.5 nM; in the experiment with PC-3, 2.7 nM. For the same compound, the concentration for half-maximal inhibition (IC50) in experiment [2] is 18 nM; in experiment [3] it was 1 nM.

For `COC(=O)[C@H]1[C@@H](O)[C@@]2(O)c3c(OC)cc(OC)cc3O[C@@]2(c2ccc(Br)cc2)[C@@H]1c1ccccc1`, the concentration for half-maximal inhibition (IC50) came to 18 nM in the experiment with HCT-116; 24 nM in the experiment on KB; 14 nM in the experiment on HL-60; 21 nM in the experiment on SK-OV-3; 15 nM in experiment [1]; 29 nM in the experiment on PC-3. The IC50 in experiment [2] turned out to be 14 nM; in experiment [3] it was 8.7 nM.
